A word on the IC50: it is the midpoint of a concentration-inhibition curve.

IC50 data for 13 compounds are collected here from ChEMBL document CHEMBL3870325 (Bioorg Med Chem, 2017).

One assay concerns the target Histone deacetylase 1 (Homo sapiens, UniProt Q13547). Nature of the assay: Inhibition of HDAC1 (unknown origin) using acetylated peptide substrate preincubated for 15 mins followed by substrate addition measured after 60 mins by fluorescence analysis.
Assay [1] has as its target Epidermal growth factor receptor (Homo sapiens, UniProt P00533).
The target of assay [2] is Receptor tyrosine-protein kinase erbB-2 (Homo sapiens, UniProt P04626). Nature of the assay: Inhibition of HER2 (unknown origin) assessed as remaining ATP level measured after 15 mins by luminescence analysis. The method, boiled down:
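Kinase run as a contracted HTRF assay. Compounds in 3-fold dilution in 2.5% DMSO/kinase buffer, mixed with kinase and substrate, preincubated 15 min at RT. ATP added to start, reaction 30 min at RT. Stopped with Streptavidin-XL665 plus europium-cryptate TK antibody (1:100). Excitation 320 nm, 665/615 nm emission ratio. IC50 from inhibition curves, results from 2 assays.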

In assay [3] the target is T1, Protein deacetylase HDAC6 (Homo sapiens, UniProt Q9UBN7).
T1 sequence (Q9UBN7 whole entry): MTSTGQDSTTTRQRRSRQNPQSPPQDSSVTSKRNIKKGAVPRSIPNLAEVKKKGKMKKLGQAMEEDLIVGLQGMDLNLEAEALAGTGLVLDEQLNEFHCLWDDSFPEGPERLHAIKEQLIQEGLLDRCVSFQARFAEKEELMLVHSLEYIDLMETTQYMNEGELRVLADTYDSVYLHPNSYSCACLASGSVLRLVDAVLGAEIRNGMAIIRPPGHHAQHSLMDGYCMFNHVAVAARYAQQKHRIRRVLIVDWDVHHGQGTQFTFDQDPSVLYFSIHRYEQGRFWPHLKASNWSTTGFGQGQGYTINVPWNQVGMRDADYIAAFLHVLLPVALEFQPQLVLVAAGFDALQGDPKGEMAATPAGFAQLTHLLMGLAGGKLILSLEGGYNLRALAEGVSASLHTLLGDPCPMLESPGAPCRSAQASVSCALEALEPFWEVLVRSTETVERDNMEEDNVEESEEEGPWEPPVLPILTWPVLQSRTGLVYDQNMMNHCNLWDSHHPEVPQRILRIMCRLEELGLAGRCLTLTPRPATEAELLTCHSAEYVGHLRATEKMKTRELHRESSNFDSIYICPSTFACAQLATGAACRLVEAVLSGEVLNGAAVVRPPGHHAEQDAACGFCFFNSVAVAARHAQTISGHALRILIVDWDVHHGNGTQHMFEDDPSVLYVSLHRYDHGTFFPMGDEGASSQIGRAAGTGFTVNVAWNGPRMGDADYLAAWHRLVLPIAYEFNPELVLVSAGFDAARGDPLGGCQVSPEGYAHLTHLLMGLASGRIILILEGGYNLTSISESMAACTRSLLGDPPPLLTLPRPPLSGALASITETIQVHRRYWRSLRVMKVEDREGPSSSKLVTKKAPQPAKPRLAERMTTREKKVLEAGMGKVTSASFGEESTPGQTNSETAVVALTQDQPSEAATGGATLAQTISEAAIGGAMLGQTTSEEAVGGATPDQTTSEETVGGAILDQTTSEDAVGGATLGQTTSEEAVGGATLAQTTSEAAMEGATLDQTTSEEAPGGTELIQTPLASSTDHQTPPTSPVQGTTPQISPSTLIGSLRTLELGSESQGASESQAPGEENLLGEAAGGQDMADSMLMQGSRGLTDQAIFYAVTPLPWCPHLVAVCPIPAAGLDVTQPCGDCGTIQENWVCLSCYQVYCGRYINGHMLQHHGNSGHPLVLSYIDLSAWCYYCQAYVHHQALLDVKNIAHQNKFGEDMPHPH
Nature of the assay: Inhibition of HDAC6 (unknown origin) using acetylated peptide substrate preincubated for 15 mins followed by substrate addition measured after 60 mins by fluorescence analysis.

Assay [4] can be described thus: cells. Type of assay: functional, cell-based. The conditions noted are these: Homo sapiens, A549, 48 h.
Assay [5] in a line: cells. The conditions noted are these: Homo sapiens, BT-474, 48 h. Type of assay: functional, cell-based.
The nature of assay [6]: cells. The conditions noted are these: Homo sapiens, SK-BR-3, 48 h.
The nature of assay [7]: cells. The conditions noted are these: Homo sapiens, A-431, 48 h.
Assay [8] can be described thus: cells. The conditions noted are these: Homo sapiens, NCI-H1975, 48 h.

The structures appear in SMILES notation.

Chain of Histone deacetylase 1 (Q13547 whole entry): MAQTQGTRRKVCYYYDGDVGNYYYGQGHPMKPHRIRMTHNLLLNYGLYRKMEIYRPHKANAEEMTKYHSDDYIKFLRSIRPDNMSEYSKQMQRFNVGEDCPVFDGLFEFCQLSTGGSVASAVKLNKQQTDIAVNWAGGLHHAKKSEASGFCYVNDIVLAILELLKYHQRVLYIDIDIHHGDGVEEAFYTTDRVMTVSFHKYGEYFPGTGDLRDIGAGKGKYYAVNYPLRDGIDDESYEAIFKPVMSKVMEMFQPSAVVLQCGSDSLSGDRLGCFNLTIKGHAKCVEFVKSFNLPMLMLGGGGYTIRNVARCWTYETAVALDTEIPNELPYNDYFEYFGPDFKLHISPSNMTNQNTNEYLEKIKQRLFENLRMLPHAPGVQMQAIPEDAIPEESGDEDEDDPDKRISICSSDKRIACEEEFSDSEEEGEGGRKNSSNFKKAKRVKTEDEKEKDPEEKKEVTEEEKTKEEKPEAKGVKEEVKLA
Chain of Receptor tyrosine-protein kinase erbB-2 (P04626 whole entry): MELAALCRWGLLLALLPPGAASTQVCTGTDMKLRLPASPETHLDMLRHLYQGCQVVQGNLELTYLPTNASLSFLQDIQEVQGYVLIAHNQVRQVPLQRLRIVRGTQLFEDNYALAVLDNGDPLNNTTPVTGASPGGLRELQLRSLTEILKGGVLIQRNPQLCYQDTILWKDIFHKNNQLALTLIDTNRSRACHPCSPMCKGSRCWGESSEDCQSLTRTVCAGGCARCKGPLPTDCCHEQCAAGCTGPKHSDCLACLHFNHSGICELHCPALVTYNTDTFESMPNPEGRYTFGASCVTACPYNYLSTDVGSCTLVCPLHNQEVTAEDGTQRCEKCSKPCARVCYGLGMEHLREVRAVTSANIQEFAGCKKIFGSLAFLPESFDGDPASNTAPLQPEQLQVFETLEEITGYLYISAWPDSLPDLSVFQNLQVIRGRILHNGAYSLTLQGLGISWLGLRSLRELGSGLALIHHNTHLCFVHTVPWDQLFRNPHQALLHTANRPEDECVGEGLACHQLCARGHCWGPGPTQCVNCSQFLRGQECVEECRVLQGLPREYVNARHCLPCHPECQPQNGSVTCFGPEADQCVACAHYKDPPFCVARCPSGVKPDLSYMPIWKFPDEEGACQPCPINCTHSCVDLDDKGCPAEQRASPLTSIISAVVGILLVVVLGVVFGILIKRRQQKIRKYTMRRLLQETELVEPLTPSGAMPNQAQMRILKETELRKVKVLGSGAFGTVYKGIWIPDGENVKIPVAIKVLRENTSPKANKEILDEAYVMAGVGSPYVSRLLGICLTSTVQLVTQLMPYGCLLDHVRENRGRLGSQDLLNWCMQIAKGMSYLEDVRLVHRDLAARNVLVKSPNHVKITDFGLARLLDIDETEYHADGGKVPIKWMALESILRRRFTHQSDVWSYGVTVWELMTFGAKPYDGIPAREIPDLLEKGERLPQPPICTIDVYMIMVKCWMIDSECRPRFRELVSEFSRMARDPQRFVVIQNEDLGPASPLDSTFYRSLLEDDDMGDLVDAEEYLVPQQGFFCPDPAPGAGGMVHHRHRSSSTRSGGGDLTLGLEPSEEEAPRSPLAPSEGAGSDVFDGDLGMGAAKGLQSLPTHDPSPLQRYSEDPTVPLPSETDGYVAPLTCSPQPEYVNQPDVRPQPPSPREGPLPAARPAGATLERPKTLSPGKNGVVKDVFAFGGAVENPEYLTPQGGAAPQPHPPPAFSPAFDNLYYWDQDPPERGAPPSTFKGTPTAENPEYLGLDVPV
Chain of Epidermal growth factor receptor (P00533 whole entry): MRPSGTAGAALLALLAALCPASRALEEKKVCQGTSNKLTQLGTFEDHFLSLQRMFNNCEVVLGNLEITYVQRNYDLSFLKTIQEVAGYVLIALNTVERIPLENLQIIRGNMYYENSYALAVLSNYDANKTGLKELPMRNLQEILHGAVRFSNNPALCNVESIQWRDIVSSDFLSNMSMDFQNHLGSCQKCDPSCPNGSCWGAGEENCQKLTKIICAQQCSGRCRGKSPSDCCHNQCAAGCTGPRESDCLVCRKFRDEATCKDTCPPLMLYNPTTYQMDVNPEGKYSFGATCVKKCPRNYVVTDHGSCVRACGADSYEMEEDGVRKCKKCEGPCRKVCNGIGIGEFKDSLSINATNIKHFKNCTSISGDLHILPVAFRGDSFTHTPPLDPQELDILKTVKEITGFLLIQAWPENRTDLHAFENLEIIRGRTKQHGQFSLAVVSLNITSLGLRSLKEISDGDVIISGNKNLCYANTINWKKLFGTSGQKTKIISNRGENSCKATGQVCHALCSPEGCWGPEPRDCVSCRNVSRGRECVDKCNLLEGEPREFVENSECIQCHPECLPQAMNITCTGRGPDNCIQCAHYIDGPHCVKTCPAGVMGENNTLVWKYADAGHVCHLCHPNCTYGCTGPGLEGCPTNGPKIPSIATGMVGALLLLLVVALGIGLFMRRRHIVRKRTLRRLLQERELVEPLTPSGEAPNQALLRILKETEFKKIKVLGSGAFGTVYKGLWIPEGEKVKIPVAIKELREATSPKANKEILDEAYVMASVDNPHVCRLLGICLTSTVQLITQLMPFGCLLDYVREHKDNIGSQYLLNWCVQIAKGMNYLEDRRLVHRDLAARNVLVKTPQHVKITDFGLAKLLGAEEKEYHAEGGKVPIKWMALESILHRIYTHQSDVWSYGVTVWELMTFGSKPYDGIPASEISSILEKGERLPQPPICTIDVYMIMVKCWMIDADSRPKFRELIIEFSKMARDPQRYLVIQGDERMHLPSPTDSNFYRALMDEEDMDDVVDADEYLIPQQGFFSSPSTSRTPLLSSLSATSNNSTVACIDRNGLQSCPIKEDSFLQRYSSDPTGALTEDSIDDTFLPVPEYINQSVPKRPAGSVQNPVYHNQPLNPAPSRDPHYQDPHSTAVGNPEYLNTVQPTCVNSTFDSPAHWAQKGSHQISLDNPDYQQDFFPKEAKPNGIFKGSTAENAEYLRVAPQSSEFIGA

With `O=C(CCCCCn1cc(-c2ccc3ncnc(Nc4ccc(F)c(Cl)c4)c3c2)nn1)NO`, the IC50 is 7 nM against Histone deacetylase 1; 0.65 nM in assay [1]; 166 nM in [2]; 9.5 nM in [3]; over 50000 nM in the assay “cells [4]”; 26000 nM in “cells [5]”.

On to `O=C(CCCCCCn1cc(-c2ccc3ncnc(Nc4ccc(OCc5nccs5)c(Cl)c4)c3c2)nn1)NO`, for which the IC50 on Histone deacetylase 1 turned out to be 5.6 nM; in [1] it was 3.6 nM; in assay [2], 707 nM; in assay [3] it was 13.6 nM; in the assay “cells [4]”, 8790 nM; in “cells [5]”, 2880 nM.

`O=C(CCCCCCn1cc(-c2ccc3ncnc(Nc4ccc(F)c(Cl)c4)c3c2)nn1)NO`: the IC50 was found to be 2.6 nM against Histone deacetylase 1; 0.69 nM in assay [1]; 177 nM in assay [2]; 1270 nM in the assay “cells [6]”; 1950 nM in “cells [7]”; 8.4 nM in [3]. In addition, the IC50 in the assay “cells [4]” is 510 nM; in “cells [8]”, 8760 nM; in the assay “cells [5]” it was 3630 nM.

As for `O=C(CCCCCCn1cc(-c2ccc3ncnc(Nc4ccc(OCc5cccc(F)c5)c(Cl)c4)c3c2)nn1)NO`, the IC50 amounted to 8.3 nM on Histone deacetylase 1; 4.2 nM in assay [1]; 16.4 nM in [2]; 19.5 nM in [3]; 3680 nM in “cells [4]”; 2240 nM in the assay “cells [5]”.

With `COc1cc(Nc2ncnc3ccc(-c4cn(CCCCCCC(=O)NO)nn4)cc23)ccc1Oc1ccccc1`, the concentration for half-maximal inhibition (IC50) is 12.8 nM against Histone deacetylase 1; 11.6 nM in [1]; over 1000 nM in assay [2]; 16 nM in assay [3]; 13500 nM in the assay “cells [4]”; 4950 nM in the assay “cells [5]”.

On to `O=C(CCCCCn1cc(-c2ccc3ncnc(Nc4cccc(Cl)c4F)c3c2)nn1)NO`, for which the IC50 on Histone deacetylase 1 was 1.4 nM; in [1] it was 0.27 nM; in [2], 386 nM; in assay [3], 4.1 nM; in “cells [4]”, over 50000 nM; in “cells [5]” it was over 50000 nM.

In “cells [7]”, `O=C(CCCCCCC(=O)Nc1ccccc1)NO` [VORINOSTAT] had an IC50 of 2290 nM.

For the compound `O=C(CCCCCn1cc(-c2ccc3ncnc(Nc4ccc(OCc5cccc(F)c5)c(Cl)c4)c3c2)nn1)NO`, the IC50 on Histone deacetylase 1 was 38.6 nM; in assay [1] it was 1.9 nM; in assay [2] it was 193 nM; in [3], 94.2 nM; in the assay “cells [4]”, over 50000 nM; in the assay “cells [5]”, 2200 nM.

For the compound `COc1cc(Nc2ncnc3ccc(-c4cn(CCCCCC(=O)NO)nn4)cc23)ccc1Oc1ccccc1`, the IC50 against Histone deacetylase 1 is 26.6 nM; in assay [1], 5.8 nM; in [2], over 1000 nM; in assay [3] it was 18.5 nM; in “cells [4]”, 43400 nM; in “cells [5]” it was 23600 nM.

`O=C(CCCCCn1cc(-c2ccc3ncnc(Nc4ccc(OCc5nccs5)c(Cl)c4)c3c2)nn1)NO`: the half-inhibitory concentration (IC50) on Histone deacetylase 1 was determined as 7.2 nM; in assay [1] it was 6.9 nM; in assay [2], 537 nM; in [3], 14.3 nM; in the assay “cells [4]” it was 9960 nM; in “cells [5]”, 20600 nM.

`CS(=O)(=O)CCNCc1ccc(-c2ccc3ncnc(Nc4ccc(OCc5cccc(F)c5)c(Cl)c4)c3c2)o1` [LAPATINIB]: the half-maximal inhibitory concentration (IC50) in “cells [6]” is 60 nM; in the assay “cells [7]”, 150 nM; in “cells [4]”, 510 to 1740 nM; in “cells [8]”, 7250 nM; in “cells [5]”, 100 nM.

Turning to `Cc1ccc(Oc2ccc(Nc3ncnc4ccc(-c5cn(CCCCCC(=O)NO)nn5)cc34)cc2C)cn1`, the IC50 on Histone deacetylase 1 was 6.9 nM; in assay [1], 6.4 nM; in [2], over 1000 nM; in [3], 12.9 nM; in the assay “cells [4]”, 8460 nM; in “cells [5]” it was 14600 nM.

Turning to `Cc1ccc(Oc2ccc(Nc3ncnc4ccc(-c5cn(CCCCCCC(=O)NO)nn5)cc34)cc2C)cn1`, the half-maximal inhibitory concentration (IC50) was 5.2 nM against Histone deacetylase 1; 10 nM in assay [1]; over 1000 nM in [2]; 13.8 nM in assay [3]; 16500 nM in the assay “cells [4]”; 4410 nM in “cells [5]”.
